XBP1 UPR activ: adaptive UPR (XBP1) activation; activation, % at 20 µM; CHO-XBP1 luciferase reporter, IRE1-XBP1 UPR activation, luminescence; percent of tunicamycin response, DMSO as zero; actives 0.33% (n = 330,000);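 active = versus positive control, 20 µM dose yields 30% or more activation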;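 also: 100% = tunicamycin at 10 µg/mL and 0% = DMSO only wells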
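Material – CHO cell line with stable XBP1 luciferase reporter · Buffer or medium – F12 plus 10% FBS · Compound – single point, 20 µM final compound, 1% DMSO · Schedule – 16-18 h cell attachment at 37 °C, then 6 h compound exposure · Signal – Steady-Glo luminescence read · Benchmarks – high control tunicamycin 10 µg/mL final, low control DMSO vehicle only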
CSC inhib: blocks cancer stem cells; cancer stem cell-like cells viability, luminescence; inhibition, % at 7.5 µM; actives 1.1% (n = 300,000); AID 2717; in the data active = inhibition above about 75%; tested in HMLE shEcad cells
Beta apoptosis: beta cell apoptosis inhibition | INS-1E cytokine-induced death, ATP luminescence, 48 h; percent of positive-control rescue, neutral wells zero | actives 0.8% (n = 300,000) | AID 435005 | protection from apoptosis, % (test concentration not listed);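 active = Every replicate reaches about 75%, or at least half do and their mean reaches it too, limit read from the data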;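 also: 0% = cytokine-treated negative control wells and 100% = positive control rescue; higher means more ATP so stronger rescue from cytokine killing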
Mdm2 MdmX PPI: disrupts the human Mdm2-MdmX interaction | SaOS-2 split-luciferase Mdm2/MdmX complementation, luminescence | inhibition, % at 8 µM | actives 3% (n = 330,000) | O15151+Q00987 | AID 485346;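 active = inhibition of at least 50% at 8 µM in the primary screen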
Target sequence (O15151 whole entry, looked up): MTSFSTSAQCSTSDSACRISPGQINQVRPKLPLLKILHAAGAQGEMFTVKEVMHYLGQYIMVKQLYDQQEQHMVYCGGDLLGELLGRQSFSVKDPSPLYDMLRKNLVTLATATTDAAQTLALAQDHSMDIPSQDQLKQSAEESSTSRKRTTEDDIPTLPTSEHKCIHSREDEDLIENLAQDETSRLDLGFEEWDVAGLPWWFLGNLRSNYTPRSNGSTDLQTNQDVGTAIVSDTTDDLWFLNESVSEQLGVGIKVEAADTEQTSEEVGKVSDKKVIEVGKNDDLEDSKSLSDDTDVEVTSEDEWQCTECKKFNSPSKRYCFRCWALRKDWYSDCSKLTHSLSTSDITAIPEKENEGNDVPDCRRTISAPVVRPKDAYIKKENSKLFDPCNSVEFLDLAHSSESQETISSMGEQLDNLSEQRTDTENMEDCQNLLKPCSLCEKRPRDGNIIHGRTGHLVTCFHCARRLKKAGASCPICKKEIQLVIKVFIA
Target sequence (Q00987 whole entry, looked up): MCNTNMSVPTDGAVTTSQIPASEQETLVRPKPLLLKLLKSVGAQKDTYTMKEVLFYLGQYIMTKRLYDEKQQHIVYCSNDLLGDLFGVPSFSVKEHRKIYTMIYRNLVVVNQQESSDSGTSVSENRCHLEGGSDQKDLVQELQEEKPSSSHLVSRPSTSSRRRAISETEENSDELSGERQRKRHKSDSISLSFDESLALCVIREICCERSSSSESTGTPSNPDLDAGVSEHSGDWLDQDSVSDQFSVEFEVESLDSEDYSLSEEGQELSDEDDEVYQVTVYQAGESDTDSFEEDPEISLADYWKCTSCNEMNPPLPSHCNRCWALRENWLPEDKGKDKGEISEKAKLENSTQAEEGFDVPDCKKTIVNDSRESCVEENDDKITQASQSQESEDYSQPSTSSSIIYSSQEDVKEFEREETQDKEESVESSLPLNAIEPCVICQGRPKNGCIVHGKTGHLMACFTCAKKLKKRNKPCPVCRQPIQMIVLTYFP
SKKanGAS inh: inhibitors of SKKanGAS S. pyogenes growth in kanamycin (SK-promoter or general growth effect); inhibition, % at 7.5 µM; AID 1662; BacTiter-Glo, 6 h; actives 1.3% (n = 300,000);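 active = mean replicate score, as percent of positive control median, at least 50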;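 also: strain carries kanamycin resistance gene driven by streptokinase promoter and grows in 40 µg/ml kanamycin; loss of luminescence reflects streptokinase promoter inhibition or plain growth inhibition; 0% = median of DMSO wells and 100% = positive control at its reference dose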
UPR CHOP act: activators of apoptotic arm of unfolded protein response (CHOP) | CHO-CHOP luciferase reporter, UPR activation, luminescence; percent of tunicamycin response over DMSO baseline | activation, % at 10 µM | actives 0.34% (n = 330,000);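 active = at 10 µM dose, activation of 40% or more, normalized to positive control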;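 also: 100% = tunicamycin at 10 µg/mL and 0% = DMSO alone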
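Evaluation: % reporter activation, DMSO baseline versus tunicamycin full activation; System: CHO-CHOP luciferase reporter cell line; Input: 500 cells/well; Incubation: 6 h compound treatment, 37 °C; Measured by: Steady-Glo luciferase luminescence; Dosing: one dose, 10 µM in 0.5% DMSO; Buffer or medium: F12 medium, 10% FBS; Benchmarks: positive tunicamycin 10 µg/mL, negative DMSO alone.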
XBP1 UPR conf: confirmation of adaptive unfolded protein response (XBP1) activators; shares compounds with XBP1 UPR activ; CHO-XBP1 IRE1-XBP1 luciferase reporter, luminescence; activation, % at 20 µM; actives 63% (n = 1,000);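 active = reporter signal at least 30% of the positive control's activation in two or more of four replicate wells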;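 also: plate controls were DMSO negative control for no effect and tunicamycin 10 µg/mL positive control for full effect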
Mdm2 MdmX conf: confirmation of human Mdm2/MdmX interaction inhibitors; actives 55% (n = 10,000); shares compounds with Mdm2 MdmX PPI; Mdm2-MdmX binding, luminescent assay; inhibition, % at 8 µM; in the data active = inhibition above about 40%
FLuc counter: counter-screen for Mdm2/MdmX inhibitors: full-length luciferase; AID 504607; inhibition, % at 8 µM; actives 77% (n = 6,200); SaOS-2 full-length luciferase counterscreen, luminescence; shares compounds with Mdm2 MdmX PPI;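 active = mean inhibition at 8 µM reaching about 37%, which flags the compound as non-specific, limit read from the data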;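 also: p53-null SaOS-2 cells with luciferase driven by a doxycycline-inducible promoter; compound on cells about two nights before reading with doxycycline added after day one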
* = called active by the depositor; ? = inconclusive; . = no result given; + = active, no number. The list is not random: actives were taken first. Their share in the collection is about 4.8%.

SMILES | XBP1 UPR activ | CSC inhib | Beta apoptosis | Mdm2 MdmX PPI | SKKanGAS inh | UPR CHOP act | XBP1 UPR conf | Mdm2 MdmX conf | FLuc counter
O=C(CCS(=O)(=O)c1ccccc1)Nc1ccc(S(=O)(=O)Nc2nccs2)cc1 | 0.1 | -5.2 | 1.6 | 22.1 | . | 1.1 | . | . | .
CC1=CC(C)[C@H](/C=N/n2c(=O)[nH]c3c([nH]c4ccc(Br)cc43)c2=O)C(C)C1 (stereo partly drawn) | 80.1* | + | 61.3 | 97.7* | 7.6 | 30.4 | 99.8* | 18.4 | .
COC(=O)c1[nH]c2cc(OC)c(OC)cc2c1/C=N/Nc1ccccc1 | 35.9* | 53.0 | 4.7 | 78.7* | 9.9 | 9.0 | 12.1 | 25.4 | 84.5*
O=C(c1ccccc1F)N1CCN(c2ccc([N+](=O)[O-])c3cccnc23)CC1 | -1.3 | -9.6 | 2.7 | -1.1 | -6.5 | 0.7 | . | . | .
CCOC(=O)c1c(NC(=O)Cc2cccs2)sc(C(=O)NC2CCCCC2)c1C | 54.6* | 18.6 | 28.8 | 66.1* | 2.7 | 9.5 | 43.3* | 14.3 | .
CCC(C)c1ccccc1NC(=S)NC(=O)c1ccco1 (stereo not drawn) | -0.6 | -44.6 | -10.2 | 15.3 | 35.7 | -0.7 | . | . | .
C=CCn1c(SCc2nc3ccccc3c(=O)[nH]2)nc2sc3c(c2c1=O)CCCC3 | 131.5* | 18.5 | 0.4 | 84.7* | 0.4 | 0.1 | -1.3 | 19.5 | .
Oc1ccccc1C1=NN(c2ccccc2)C(c2ccc(F)cc2)C1 (stereo not drawn) | -1.0 | 24.3 | -3.4 | 18.6 | 11.4 | -0.1 | . | . | .
O=C(CC1OC(=O)c2ccccc21)Nc1cc(Cl)ccc1N1CCOCC1 (stereo not drawn) | -1.8 | 20.8 | 7.9 | 4.9 | . | 0.9 | . | . | .
Cc1ccccc1C1=NC(C(F)(F)F)(C(F)(F)F)c2c(n(C)c(=O)n(C)c2=O)N1 | 6.0 | -2.3 | 1.4 | -24.1 | 0.2 | -0.8 | . | . | .
COc1ccc2cc3c(N)nn(C(=O)C4CCC(C(C)(C)C)CC4)c3nc2c1 (stereo not drawn) | 111.4* | 59.3 | -26.6 | 93.6* | 93.4* | -2.9 | 36.9* | 87.6* | 11.2
COc1ccc(N2CCN(C3CCCN(C(=O)CSC)C3)CC2)cc1 (stereo not drawn) | -1.0 | -13.5 | -0.4 | 23.0 | 0.6 | -0.7 | . | . | .
Cc1ccc(C)c(NC(=O)CN(C)C(=O)c2cccc(N3C(=O)CCC3=O)c2)c1 | -2.7 | -1.3 | . | 16.7 | -1.2 | 1.7 | . | . | .
CC(C)n1cc(CN2CCC(Oc3ccc(C(=O)N4CCCC4)cc3)CC2)cn1 | -6.2 | 5.8 | . | 9.7 | 38.8 | 0.7 | . | . | .
C=CCNC(=O)/C(C#N)=C\c1cc(Cl)c(O)c(OCC)c1 | . | 6.1 | 0.7 | . | 16.1 | . | . | . | .
CCOC(=O)C1=C(C)N=c2s/c(=C3/C(=O)Nc4ccccc43)c(=O)n2C1c1ccc(C)cc1 (stereo not drawn) | 117.9* | 2.5 | 0.0 | 70.3* | 23.8 | 2.1 | 68.8* | 13.3 | .
CC1(C)Cc2c(c(N3CCOCC3)nc3sc4c(NCC5CCCO5)nnnc4c23)CS1 (stereo not drawn) | 33.0* | 2.9 | -3.3 | 70.4* | 13.6 | 9.3 | 6.1 | 51.8* | 69.2*
COc1ccc2[nH]c3c(c2c1)CCN1C(=O)C(CC(=O)NCCCN(C)C)C[C@H](C(=O)N2CCCCC2)[C@@]31CCc1ccccc1 (stereo partly drawn) | -0.9 | . | . | 33.4 | . | 2.2 | . | . | .
Cc1ccccc1OCC(O)CNC1CCC(NCC(O)COc2ccccc2C)CC1 (stereo not drawn) | 43.1* | 108.8* | 112.7* | 100.3* | 2.3 | 56.4* | 11.4 | 100.2* | 51.8*
NC1(C#Cc2ccc3oc(=O)c(-n4cc(C5(O)CCCCC5)nn4)cc3c2)CCCCC1 | -2.0 | . | -2.1 | 32.4 | . | 1.9 | . | . | .
CCN1C(=O)/C(=C2/Sc3ccc(OC)cc3N2C)SC1=Nc1cccc(O)c1 | 69.6* | 37.6 | 18.3 | 96.9* | 10.0 | 17.6 | 18.3 | 31.6 | .
Cc1ccc(NC(=O)CN2C(=O)NC3(CCCCCC3)C2=O)cc1Cl | -1.2 | 30.5 | -3.5 | -43.9 | . | -2.3 | . | . | .
COc1ccc(-c2noc(-c3ccc4c(c3)OCO4)n2)cc1 | 0.1 | 4.8 | 0.5 | -94.1 | 2.2 | -0.7 | . | . | .
O=C(Nc1ccc(N2CCN(C(=O)c3cccs3)CC2)cc1)c1ccco1 | -7.0 | -1.9 | 4.9 | 5.4 | -5.2 | 0.8 | . | . | .
CCCCCCOc1ccc(/C(C)=N/NC2=NCCN2)cc1[N+](=O)[O-] | 32.4* | ? | 56.5 | 52.1* | 7.5 | 7.7 | 16.2 | 70.8* | 106.2*
SMILES | XBP1 UPR activ | CSC inhib | Beta apoptosis | Mdm2 MdmX PPI | SKKanGAS inh | UPR CHOP act | XBP1 UPR conf | Mdm2 MdmX conf | FLuc counter
O=C(NCC(c1ccco1)N1CCc2ccccc21)C(=O)Nc1ccccc1F (stereo not drawn) | -3.4 | 0.3 | -4.1 | 22.3 | 3.3 | 1.8 | . | . | .
O=C(CSc1ccc2nnc(-c3ccc(Cl)cc3)n2n1)N1CCCc2ccccc21 | 50.4* | -0.2 | 44.6 | 84.0* | 14.5 | 3.2 | 18.1 | 35.2 | 90.0*
COc1ccc(-c2nc(-c3ccc(NC(=O)c4ccc(Br)o4)cc3)no2)cc1OC | 34.6* | 78.8* | . | 77.7* | 9.7 | 29.9 | 15.6 | -20.8 | .
OC(CNCC1CCCO1)Cn1c2ccc(Cl)cc2c2cc(Cl)ccc21 (stereo not drawn) | 64.3* | 110.9* | . | 96.3* | 12.9 | 11.0 | 58.6* | 43.7* | 20.4
C/C(=N\NC(N)=S)C1=CCC2C3CC[C@H]4CC(O)CC[C@]4(C)C3CC[C@]12C (stereo partly drawn) | 41.2* | . | . | 75.0* | 19.3 | 20.8 | 10.4 | 15.2 | .
O=C(Nc1cccc(Cl)c1)c1nc[nH]c1C(=O)NCCCCNC(=O)c1[nH]cnc1C(=O)Nc1cccc(Cl)c1 | 60.2* | . | 12.9 | 86.4* | . | 8.0 | 19.3 | -19.2 | .
CCC1CCc2c(sc3nc(SCC(=O)NCc4ccco4)n(-c4ccccc4)c(=O)c23)C1 (stereo not drawn) | 43.2* | -41.5 | 10.2 | 55.5* | 1.1 | 2.7 | 70.2* | 10.7 | .
Cc1ccccc1-c1nc2cc(Cl)ccc2c(=O)o1 | 48.6* | 9.7 | -0.6 | 52.0* | 1.9 | -0.2 | 15.7 | 49.9* | 76.0*
C/C(=N\NC(=O)c1ccccc1F)c1cccc(NC(=O)c2ccccc2)c1 | -3.4 | . | -0.3 | 5.4 | 3.6 | 2.1 | . | . | .
Cc1ccc(C(C)(C)C)cc1S(=O)(=O)Nc1cccc(C(=O)N2CCN(c3ccccn3)CC2)c1 | -0.1 | . | . | 6.4 | . | -0.9 | . | . | .
Cc1ccc(CNC(=O)c2ccc3c(=O)n4c(-c5ccc(C)cc5)csc4nc3c2)cc1 | 46.3* | . | 10.9 | 56.9* | 1.6 | 7.0 | 120.0* | 44.0* | 89.8*

Bioassay records deposited in PubChem BioAssay by several laboratories.
